From ChEMBL document CHEMBL1155553, “Design and synthesis of alpha-ketoamides as cathepsin S inhibitors with potential applications against tumor invasion and angiogenesis” (J Med Chem, 2010)
Values belong to the molecule of their own block, whether it stands above or below them.

Assays:
[1] = molecular target: T1, Cathepsin S (Homo sapiens, UniProt P25774); experiment: Inhibition of human recombinant cathepsin S expressed in Escherichia coli BL21 (DE3) after 10 mins by fluorescence assay
Target sequence in this assay (P25774 whole entry): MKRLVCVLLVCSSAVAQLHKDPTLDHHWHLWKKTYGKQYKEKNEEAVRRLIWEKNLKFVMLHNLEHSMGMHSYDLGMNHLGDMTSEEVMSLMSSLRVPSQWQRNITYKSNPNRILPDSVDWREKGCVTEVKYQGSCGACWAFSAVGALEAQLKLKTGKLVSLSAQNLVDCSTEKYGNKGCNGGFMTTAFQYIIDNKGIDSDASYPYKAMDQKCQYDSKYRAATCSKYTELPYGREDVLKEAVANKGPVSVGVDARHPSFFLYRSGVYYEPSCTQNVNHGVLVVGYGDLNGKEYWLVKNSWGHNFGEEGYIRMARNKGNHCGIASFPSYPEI

[2] = Cytotoxicity against human CL1-5 cells by MTT assay; assay type: cell-based
How it was run: (§1)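 Overall cytotoxicity measured by MTT proliferation assay, compounds tested at concentrations up to 50 μM.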

[3] = test system: HUVEC; experiment: Cytotoxicity against HUVEC by MTT assay; assay type: cell-based; conditions: Homo sapiens; how it was run: as §1
[4] = Antiinvasive activity in human CL1-5 cells assessed as cellular migration after 24 hrs by fluorescence assay relative to control; assay type: functional; design: concentration or dose not given beside the values
[5] = test system: HUVEC; experiment: Antiinvasive activity in VEGF-stimulated HUVEC assessed as cellular migration after 24 hrs by fluorescence assay relative to control; assay type: functional, Homo sapiens; design: concentration or dose not given beside the values
[6] = molecular target: Procathepsin L (Homo sapiens) (UniProt P07711); experiment: Inhibition of cathepsin L assessed as proteolytic activity at 40 nM by fluorimetric assay; design: Activity: scale not given: the % may be the effect or the level left
[7] = molecular target: Cathepsin B (Homo sapiens) (UniProt P07858); experiment: Inhibition of cathepsin B assessed as proteolytic activity at 40 nM by fluorimetric assay; design: Activity: scale not given: the % may be the effect or the level left
[8] = Antiinvasive activity in human CL1-5 cells after 24 hrs by fluorescence assay; assay type: functional
How it was run: (§2)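 CL1-5 lung adenocarcinoma cells (2 × 10⁵ per well) treated with compound; control wells received DMSO (10 μL) in medium (2 mL). Cell traversal/invasion expressed as percent of DMSO control (set 100%); mean ± SD from hexaplicate experiments.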

[9] = Antiinvasive activity in human CL1-5 cells assessed as cellular invasion after 24 hrs by fluorescence assay; assay type: functional; how it was run: as §2
[10] = test system: HUVEC; experiment: Antiangiogenic activity in VEGF-stimulated HUVEC assessed as inhibition of capillary tube formation after 16 hrs by photographic analysis; assay type: functional, Homo sapiens; design: scale not given: the % may be the effect or the level left
How it was run: (§3)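 HUVEC plated on Matrigel-coated wells, treated with α-ketoamide in presence of VEGF (20 ng/mL); after 16 h incubation cultures photographed and capillary tubes (branch points) counted under microscope at 100× magnification. Tube formation expressed relative to DMSO control; mean ± SD from three separate experiments.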

[11] = test system: HUVEC; experiment: Antiangiogenic activity in VEGF-stimulated HUVEC assessed as capillary tube formation after 16 hrs by photographic analysis; assay type: functional, Homo sapiens; how it was run: as §3
[12] = molecular target: T1, Cathepsin S; experiment: Inhibition of cathepsin S-mediated cleavage of fibronectin by cell-based ECM degradation assay
Target sequence in this assay (P25774 115-331 limits assumed): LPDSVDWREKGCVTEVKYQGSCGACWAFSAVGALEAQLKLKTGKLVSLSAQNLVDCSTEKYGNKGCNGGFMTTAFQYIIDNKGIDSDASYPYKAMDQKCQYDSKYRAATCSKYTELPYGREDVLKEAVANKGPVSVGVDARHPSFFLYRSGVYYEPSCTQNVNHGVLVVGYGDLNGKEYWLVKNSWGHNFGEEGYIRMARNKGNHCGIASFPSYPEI

Procathepsin L (Homo sapiens), sequence (P07711 114-333 limits assumed): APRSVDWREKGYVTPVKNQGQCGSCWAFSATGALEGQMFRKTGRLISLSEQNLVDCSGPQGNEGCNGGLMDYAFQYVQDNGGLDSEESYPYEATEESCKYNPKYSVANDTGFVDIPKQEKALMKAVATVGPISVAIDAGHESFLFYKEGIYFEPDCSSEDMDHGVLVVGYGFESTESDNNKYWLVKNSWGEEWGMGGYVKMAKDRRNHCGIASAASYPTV

SMILES: CCOC(=O)CNC(=O)C(=O)C(COCc1ccccc1)NC(=O)[C@H](CC1CCCCC1)NC(=O)C1=CC(=O)CC(C)(C)O1 (some centres not stated)
- IC50 [1]: 4.3 nM
- IC50 [2]: > 50000 nM
- IC50 [3]: 37000 nM
- Activity [4]: 98%
- Activity [5]: 89%

SMILES: CCCCCC1OC(=O)C(C(=O)N[C@@H](CC2CCCCC2)C(=O)NC(COCc2ccccc2)C(=O)C(=O)NCC(=O)OC)=CC1C (some centres not stated)
- IC50 [1]: 42.3 nM
- Activity [4]: 119%
- Activity [5]: 99%

SMILES: CCOC(=O)CNC(=O)C(=O)C(COCc1ccccc1)NC(=O)[C@H](CC1CCCCC1)NC(=O)C1(C)CC1 (some centres not stated)
- IC50 [1]: 3.4 nM
- IC50 [2]: > 50000 nM
- IC50 [3]: 35000 nM
- Activity [4]: 101%
- Activity [5]: 95%

SMILES: CCOC(=O)CNC(=O)C(=O)C(COCc1ccccc1)NC(=O)[C@H](CC1CCCCC1)NC(=O)c1cc(Br)ccc1NC(=O)OC(C)(C)C (some centres not stated)
- IC50 [1]: 23.8 nM
- Activity [4]: 76%
- Activity [5]: 86%

SMILES: CCOC(=O)CNC(=O)C(=O)C(COCc1ccccc1)NC(=O)[C@H](CC1CCCCC1)NC(=O)c1cc2ccccc2n1C (some centres not stated)
- IC50 [1]: 7.1 nM
- Activity [4]: 69%
- Activity [5]: 55%

SMILES: CCOC(=O)CNC(=O)C(=O)C(COCc1ccccc1)NC(=O)[C@H](CC1CCCCC1)NC(=O)c1ccc([N+](=O)[O-])s1 (some centres not stated)
- IC50 [1]: 10.3 nM
- IC50 [2]: > 50000 nM
- IC50 [3]: 48000 nM
- Activity [4]: 64%
- Activity [5]: 56%

SMILES: N#C[C@H](COCc1ccccc1)NC(=O)[C@H](CC1CCCCC1)NC(=O)N1CCOCC1
- Activity [6]: 44.8%
- Activity [7]: 104%
- IC50 [2]: > 50000 nM
- IC50 [3]: > 50000 nM
- Activity [4]: 67%
- Activity [5]: 83%

SMILES: CCOC(=O)CNC(=O)C(=O)C(COCc1ccccc1)NC(=O)[C@H](CC1CCCCC1)NC(=O)/C=C/c1cc(OC)ccc1OC (some centres not stated)
- IC50 [1]: 3.8 nM
- IC50 [2]: > 50000 nM
- Activity [4]: 81%
- Activity [5]: 59%

SMILES: CCOC(=O)CNC(=O)C(=O)C(COCc1ccccc1)NC(=O)[C@H](CC1CCCCC1)NC(=O)Cc1cccc2ccccc12 (some centres not stated)
- IC50 [1]: 5.7 nM
- Activity [4]: 41%
- Activity [5]: 54%

SMILES: CCOC(=O)CNC(=O)C(=O)C(COCc1ccccc1)NC(=O)[C@H](CC1CCCCC1)NC(=O)Cc1cccs1 (some centres not stated)
- IC50 [1]: 7.2 nM
- IC50 [2]: > 50000 nM
- IC50 [3]: 39000 nM
- Activity [4]: 67%
- Activity [5]: 59%

SMILES: CC(C)C[C@H](NC(=O)[C@H]1O[C@@H]1C(=O)O)C(=O)NCCCCN=C(N)N
- inhibition [6]: -1.3%
- inhibition [7]: 75%

SMILES: CCOC(=O)CNC(=O)C(=O)C(COCc1ccccc1)NC(=O)[C@H](CC1CCCCC1)NC(=O)c1cc(Cl)cc([N+](=O)[O-])c1 (some centres not stated)
- IC50 [1]: 22.8 nM
- IC50 [2]: > 50000 nM
- IC50 [3]: > 50000 nM
- Activity [4]: 80%
- Activity [5]: 73%

SMILES: CCOC(=O)CNC(=O)C(=O)C(COCc1ccccc1)NC(=O)[C@H](CC1CCCCC1)NC(=O)CC(c1ccccc1)(c1ccccc1)c1ccccc1 (some centres not stated)
- IC50 [1]: > 100 nM
- IC50 [2]: > 50000 nM

SMILES: CCOC(=O)CNC(=O)C(=O)C(COCc1ccccc1)NC(=O)[C@H](CC1CCCCC1)NC(=O)CCC(=O)c1ccc2ccc3cccc4ccc1c2c34 (some centres not stated)
- IC50 [1]: > 100 nM

SMILES: CCOC(=O)CNC(=O)C(=O)C(COCc1ccccc1)NC(=O)[C@H](CC1CCCCC1)NC(=O)c1cncc(C)n1 (some centres not stated)
- IC50 [1]: 6.1 nM
- Activity [4]: 60%
- Activity [5]: 62%

SMILES: CCOC(=O)CNC(=O)C(=O)C(COCc1ccccc1)NC(=O)[C@H](CC1CCCCC1)NC(=O)c1ccc(Br)o1 (some centres not stated)
- IC50 [1]: 2.3 nM
- Activity [4]: 80%
- Activity [5]: 76%

Continued, in another order:

- IC50 [1]: 1.9 nM
- Activity [6]: 2.9%
- Activity [7]: 97%
SMILES: CCOC(=O)CNC(=O)C(=O)C(COCc1ccccc1)NC(=O)[C@H](CC1CCCCC1)NC(=O)c1cccc([N+](=O)[O-])c1 (some centres not stated)
- IC50 [2]: > 50000 nM
- IC50 [3]: > 50000 nM
- Activity [4]: 67%
- Activity [5]: 39%

- IC50 [1]: 2.1 nM
SMILES: CCOC(=O)CNC(=O)C(=O)C(COCc1ccccc1)NC(=O)[C@H](CC1CCCCC1)NC(=O)c1ccc(Cl)c(N)c1 (some centres not stated)
- IC50 [2]: > 50000 nM
- IC50 [3]: > 50000 nM
- Activity [4]: 68%
- Activity [5]: 46%

- IC50 [1]: 5.8 nM
- Activity [6]: 8%
- Activity [7]: 84%
- inhibition [12]: Dose-dependent effect
SMILES: CCOC(=O)CNC(=O)C(=O)C(COCc1ccccc1)NC(=O)[C@H](CC1CCCCC1)NC(=O)c1ccc(C(=O)OC)c(N)c1 (some centres not stated)
- IC50 [2]: > 50000 nM
- IC50 [3]: > 50000 nM
- Activity [4]: 53%
- Activity [5]: 49%
- Activity [8]: 67%
- Activity [9]: 33%
- Activity [10]: 57%
- Activity [11]: 43%

- IC50 [1]: 49.2 nM
- Activity [6]: 8.7%
- Activity [7]: 89%
SMILES: CCOC(=O)CNC(=O)C(=O)C(COCc1ccccc1)NC(=O)[C@H](CC1CCCCC1)NC(=O)c1ccc(C(=O)OC)c(NC(=O)OC(C)(C)C)c1 (some centres not stated)
- IC50 [2]: 36000 nM
- IC50 [3]: 47000 nM
- Activity [4]: 51%
- Activity [5]: 82%

- IC50 [1]: 11.5 nM
SMILES: CCOC(=O)CNC(=O)C(=O)[C@H](COCc1ccccc1)NC(=O)[C@H](CC1CCCCC1)NC(=O)c1cc(F)ccc1F
- Activity [4]: 48%
- Activity [5]: 34%

- IC50 [1]: 3.6 nM
- Activity [6]: 17.4%
- Activity [7]: 92%
SMILES: CCOC(=O)CNC(=O)C(=O)C(COCc1ccccc1)NC(=O)[C@H](CC1CCCCC1)NC(=O)c1cc(SC)ccc1Cl (some centres not stated)
- IC50 [2]: 32000 nM
- IC50 [3]: > 50000 nM
- Activity [4]: 65%

- IC50 [1]: 5.9 nM
SMILES: CCOC(=O)CNC(=O)C(=O)C(COCc1ccccc1)NC(=O)[C@H](CC1CCCCC1)NC(=O)c1cccc(F)c1F (some centres not stated)
- Activity [4]: 115%
- Activity [5]: 107%

- IC50 [1]: 6.2 nM
SMILES: CCOC(=O)CNC(=O)C(=O)C(COCc1ccccc1)NC(=O)[C@H](CC1CCCCC1)NC(=O)c1ccc(C)cc1 (some centres not stated)
- Activity [4]: 55%
- Activity [5]: 55%

- IC50 [1]: 5.6 nM
SMILES: CCOC(=O)CNC(=O)C(=O)C(COCc1ccccc1)NC(=O)[C@H](CC1CCCCC1)NC(=O)c1cccc(C)c1[N+](=O)[O-] (some centres not stated)
- Activity [4]: 79%
- Activity [5]: 83%

- IC50 [1]: 3.1 nM
SMILES: CCOC(=O)CNC(=O)C(=O)C(COCc1ccccc1)NC(=O)[C@H](CC1CCCCC1)NC(=O)c1cc(OC)ccc1[N+](=O)[O-] (some centres not stated)
- IC50 [2]: > 50000 nM
- IC50 [3]: 39000 nM
- Activity [4]: 95%
- Activity [5]: 98%

- IC50 [1]: 8 nM
SMILES: CCOC(=O)CNC(=O)C(=O)C(COCc1ccccc1)NC(=O)[C@H](CC1CCCCC1)NC(=O)c1cc(Cl)ccc1[N+](=O)[O-] (some centres not stated)
- IC50 [2]: > 50000 nM
- IC50 [3]: > 50000 nM
- Activity [4]: 76%
- Activity [5]: 68%

- IC50 [1]: 2 nM
- Activity [6]: 0.4%
- Activity [7]: 91%
SMILES: CCOC(=O)CNC(=O)C(=O)C(COCc1ccccc1)NC(=O)[C@H](CC1CCCCC1)NC(=O)c1ccc(OC(C)=O)cc1 (some centres not stated)
- IC50 [2]: > 50000 nM
- IC50 [3]: > 50000 nM
- Activity [4]: 69%
- Activity [5]: 27%

- IC50 [1]: 15.7 nM
SMILES: CCOC(=O)CNC(=O)C(=O)C(COCc1ccccc1)NC(=O)[C@H](CC1CCCCC1)NC(=O)c1ccc(Cl)c(NC(=O)OC(C)(C)C)c1 (some centres not stated)
- IC50 [2]: 42000 nM
- IC50 [3]: 48000 nM
- Activity [4]: 50%
- Activity [5]: 48%

- IC50 [1]: 6.2 nM
SMILES: CCOC(=O)CNC(=O)C(=O)[C@H](COCc1ccccc1)NC(=O)[C@H](CC1CCCCC1)NC(=O)c1cc(Br)ccc1N
- Activity [4]: 52%
- Activity [5]: 69%
